Assay results from publication PMC4281708 (Cancer research, 2012).
Residue numbers refer to the chain shown, from its start. Entries after “also recorded” stand apart in the source; their conditions may differ. Where two headings read alike, the source gives them in different places.

What was measured:
[1] = test system: PSA and TMPRSS2 mRNA expression in LNCaP cells; assay: Quantitative RT-PCR of AR-regulated genes, LNCaP; assay type: cell-based, human
Method in brief: (§1)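 Cells held 24 h in phenol red-free medium with charcoal-stripped serum, then treated 5 h with test compound (0.1–10 µM) or 0.1nM R1881. After RNA extraction and cDNA synthesis, SYBR Green qPCR for PSA and TMPRSS2 used 50ng cDNA per reaction, each sample run in duplicate. Normalised to actin and GAPDH, relative to a reference sample (2^-ΔΔCt). 3 independent experiments, mean ± SEM.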

LNCaP cells = assay: Cell viability; assay type: cell-based, human; settings: for growth inhibition of LNCaP cells stimulated by eplerenone / growth inhibition of LNCaP cells stimulated by spironolactone: 0.1, 1 or 5μM abiraterone, 10μM bicalutamide or 10μM MDV3100, 7 days; for proliferation of hormone-stripped LNCaP (T877A-AR): 1 and 10μM, CSS, 7 days
VCaP cells = assay: Cell viability; assay type: cell-based, human; settings: for growth inhibition of VCaP cells stimulated by spironolactone: 0.1, 1 or 5μM abiraterone, 10μM bicalutamide or 10μM MDV3100, 7 days; for proliferation of VCaP (WT-AR): 1 and 10μM, CSS, 7 days
W741C-AR = assay: PSA-ARE3-luc luciferase reporter assay in transfected PC-3 cells, W741C-AR; assay type: cell-based, human
wild-type (WT)-AR [2] = assay: PSA-ARE3-luc luciferase reporter assay in transfected PC-3 cells, WT-AR; assay type: cell-based, human; settings: compared to R1881
D879G-AR = assay: PSA-ARE3-luc luciferase reporter assay in transfected PC-3 cells, D879G-AR; assay type: cell-based, human; settings: compared to R1881
Method in brief: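 Human AR expression plasmid carrying the mutation (confirmed by sequencing) co-transfected with PSA-ARE3-luc reporter into PC-3 cells. Cells grown 30 h in phenol red-free RPMI 1640 with 10% charcoal-stripped serum, then exposed 16 h to test compound (DMSO ≤0.2%) with R1881 as reference agonist. Luminescence read after ONE Glo. Fold change vs DMSO control; EC50 by nonlinear regression; 3 independent experiments, 16 replicates.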

[3] = test system: castration-resistant prostate cancer (CRPC); settings: 1000mg abiraterone daily ref 1, 2; cited from earlier work
T877A-AR [4] = target: T1, T877A-AR (Homo sapiens, UniProt P10275, T878A); assay: cell-based; assay type: binding
T1 sequence (P10275 1-920 T878A): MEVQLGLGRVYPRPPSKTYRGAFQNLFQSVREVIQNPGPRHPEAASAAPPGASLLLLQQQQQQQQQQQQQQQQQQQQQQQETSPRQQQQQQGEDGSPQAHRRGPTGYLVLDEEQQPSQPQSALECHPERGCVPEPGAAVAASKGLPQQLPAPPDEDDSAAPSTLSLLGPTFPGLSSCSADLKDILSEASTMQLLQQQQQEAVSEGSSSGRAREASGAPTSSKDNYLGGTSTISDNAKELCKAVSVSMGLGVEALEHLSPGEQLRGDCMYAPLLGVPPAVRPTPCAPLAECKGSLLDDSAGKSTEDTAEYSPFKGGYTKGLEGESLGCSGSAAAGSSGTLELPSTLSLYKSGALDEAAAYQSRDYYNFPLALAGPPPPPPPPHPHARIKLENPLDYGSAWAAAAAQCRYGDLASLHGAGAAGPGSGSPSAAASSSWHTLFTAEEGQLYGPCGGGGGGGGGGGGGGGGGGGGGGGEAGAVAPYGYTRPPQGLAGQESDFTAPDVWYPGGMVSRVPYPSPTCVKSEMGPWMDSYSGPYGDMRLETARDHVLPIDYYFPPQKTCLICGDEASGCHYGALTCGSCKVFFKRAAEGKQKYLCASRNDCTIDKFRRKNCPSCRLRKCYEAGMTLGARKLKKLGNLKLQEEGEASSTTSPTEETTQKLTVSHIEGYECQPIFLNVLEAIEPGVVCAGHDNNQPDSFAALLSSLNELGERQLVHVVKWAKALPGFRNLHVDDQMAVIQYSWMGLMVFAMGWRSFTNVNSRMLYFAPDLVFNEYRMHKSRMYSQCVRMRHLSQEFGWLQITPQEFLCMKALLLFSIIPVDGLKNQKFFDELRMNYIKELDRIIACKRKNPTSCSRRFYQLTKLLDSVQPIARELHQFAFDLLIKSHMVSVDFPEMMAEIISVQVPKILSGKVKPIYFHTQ

PC-3 = assay: Cell proliferation, PC-3; assay type: cell-based, human; settings: AR-negative prostate cancer cell line
WT-AR = target: T2, WT-AR (Homo sapiens, UniProt P10275); assay: cell-based; assay type: binding
T2 sequence (P10275 1-920): T1 sequence (P10275 1-920 T878A) with A878T

AR = settings: cited from earlier work
DU145 = assay: Cell proliferation, DU145; assay type: cell-based, human; settings: AR-negative prostate cancer cell line
T877A-AR [5] = target: T1, T877A-AR; assay type: cell-based
Solubility in cell media = assay type: physicochemical; settings: plasma or biological fluid, kinetic from dmso stock
[6] = patients ref 2; cited from earlier work
LNCaP (T877A-AR) = target: T3, LNCaP (T877A-AR) (Homo sapiens, UniProt P10275, T878A); assay: cell-based; assay type: binding
T3 sequence (P10275 1-920 T878A): T1 sequence (P10275 1-920 T878A)

[7] = test system: WT or mutant human AR (T877A, G142V, P533S, T575A, H874Y, R629Q); assay: GRE2-TATA-Luc reporter assay in COS-7 cells co-transfected with AR; assay type: cell-based
[8] = test system: WT or mutant AR (T877A, D879G, W741C, M749L, R629Q); assay: ARE3-luciferase reporter assay in PC-3 cells, WT and mutant AR panel; assay type: cell-based, human
[9] = test system: PSA and TMPRSS2 mRNA expression in VCaP cells; assay: Quantitative RT-PCR of AR-regulated genes, VCaP; assay type: cell-based, human; settings: 0.1 - 10μM eplerenone, 5 hours
Method in brief: as §1

wild-type (WT)-AR [10] = settings: cited from earlier work
[11] = 100mg eplerenone ref 6, cited from earlier work

## CNC(=O)c1ccc(N2C(=S)N(c3ccc(C#N)c(C(F)(F)F)c3)C(=O)C2(C)C)cc1F [MDV3100]
[1]; LNCaP, 10μM eplerenone, 10μM MDV3100, 5 hours
  inhibition of induction of TMPRSS2 expression by eplerenone: more significantly than bicalutamide or abiraterone
LNCaP cells
  growth inhibition of LNCaP cells stimulated by eplerenone: more profound inhibition
  growth inhibition of LNCaP cells stimulated by spironolactone: more profound inhibition
VCaP cells
  growth inhibition of VCaP cells stimulated by spironolactone: more profound inhibition

## CC(O)(CS(=O)(=O)c1ccc(F)cc1)C(=O)Nc1ccc(C#N)c(C(F)(F)F)c1 (stereo not shown) [bicalutamide]
W741C-AR
  activation of W741C-AR: activated

## CC(=O)S[C@@H]1CC2=CC(=O)CC[C@]2(C)[C@H]2CC[C@@]3(C)[C@@H](CC[C@@]34CCC(=O)O4)[C@H]12 [spironolactone]
wild-type (WT)-AR [2]
  activation of WT-AR: activates
LNCaP cells
  proliferation of hormone-stripped LNCaP (T877A-AR): increased proliferation
D879G-AR
  activation of D879G-AR: activates
VCaP cells
  proliferation of VCaP (WT-AR): increased the proliferation

## C[C@@H]1C[C@H]2[C@@H]3CCC4=CC(=O)C=C[C@]4(C)[C@@]3(F)[C@@H](O)C[C@]2(C)[C@@]1(O)C(=O)CO [dexamethasone]
wild-type (WT)-AR [2]
  activation of WT-AR: do not activate

## C[C@]12C=CC(=O)C=C1CC[C@@H]1[C@@H]2C(=O)C[C@@]2(C)[C@H]1CC[C@]2(O)C(=O)CO [prednisone]
wild-type (WT)-AR [2]
  activation of WT-AR: do not activate

## C[C@]12CC[C@H](O)CC1=CC[C@@H]1[C@@H]2CC[C@]2(C)C(c3cccnc3)=CC[C@@H]12 [abiraterone]
[1]; 5μM abiraterone, 0.1nM R1881, 5 hours
  regulation of PSA and TMPRSS2 in LNCaP cells treated with abiraterone: down-regulation
[3]
  objective tumor responses, CRPC patients: up to 60%
T877A-AR [4]
  EC50: 7.9 µM
LNCaP cells
  growth inhibition of LNCaP cells stimulated by eplerenone: dose-proportional growth inhibition
  growth inhibition of LNCaP cells stimulated by spironolactone: dose-proportional growth inhibition
LNCaP cells; CSS with 0.1nM R1881, 7 days
  doses with significant inhibition of proliferation of LNCaP: ≥ 5 µM
PC-3
  inhibitory effect on proliferation of PC-3: No inhibitory effect was observed
WT-AR
  EC50: 13.4 µM
AR
  binding to the AR: failed to identify binding
  effect on AR levels: dose-dependent decrease in AR levels
DU145
  inhibitory effect on proliferation of DU145: No inhibitory effect was observed
VCaP cells
  growth inhibition of VCaP cells stimulated by spironolactone: dose-proportional growth inhibition
VCaP cells; CSS with 0.1nM R1881, 7 days
  doses with significant inhibition of proliferation of VCaP: ≥ 5 µM
T877A-AR [5]
  inhibition of activation of T877A-AR by 1μM eplerenone: significantly inhibited
Solubility in cell media
  solubility: > 25 µM
[6]
  doses safely tolerated: at least 2000 mg daily
LNCaP (T877A-AR)
  EC50: 2.6 µM
[7]; COS-7, 10nM DHT, compared with PC-3 ARE3-luciferase assay
  inhibition of R629Q-AR: Higher concentrations of abiraterone were required
[7]; COS-7, activated by 10nM DHT for 24 hours, 0.1 - 5μM
  inhibition of WT-AR, T877A-AR, G142V-AR, P533S-AR, T575A-AR and H874Y-AR: dose-proportional inhibition
[8]; 0.1nM R1881, 16 hours
  inhibition of stimulated WT and mutant AR activity: dose-proportional inhibition
[8]; 1μM abiraterone
  AR inhibition: up to 32%
[8]; doses up to 25μM
  increase in reporter-luciferase activity (agonistic activity) with WT-AR or any mutation tested: did not observe an increase in reporter-luciferase activity; also recorded: no agonistic activity was observed

## COC(=O)[C@@H]1CC2=CC(=O)CC[C@]2(C)[C@@]23O[C@@H]2C[C@@]2(C)[C@@H](CC[C@@]24CCC(=O)O4)[C@H]13 [eplerenone]
[1]; 0.1 - 10μM eplerenone, 5 hours
  expression of PSA and TMPRSS2 in LNCaP: significantly increased expression
wild-type (WT)-AR [2]
  activation of WT-AR: does not activate
LNCaP cells
  proliferation of hormone-stripped LNCaP (T877A-AR): increased proliferation
W741C-AR
  activation of W741C-AR: does not activate
[9]
  expression of PSA and TMPRSS2 in VCaP: not in VCaP
wild-type (WT)-AR [10]
  binding and activation of wild-type (WT)-AR: did not bind and activate
D879G-AR
  activation of D879G-AR: does not activate
VCaP cells
  proliferation of VCaP (WT-AR): only spironolactone increased the proliferation
[11]
  Cmax: 1720 ± 280 ng/mL
[11]; read-out: Cmax (equivalent)
  Cmax: 4.2 µM
